According to ChEMBL document CHEMBL3120102, “Structure-based design, synthesis and biological evaluation of novel anthra[1,2-d]imidazole-6,11-dione homologues as potential antitumor agents” (2013):

What was measured:
Assay type in all cases: functional
[1] = system: MDA-MB-231; test: Cytotoxicity against human MDA-MB-231 cells assessed as growth inhibition after 48 hrs by SRB assay
In short: (§1)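 NCI 60-cell-line screen, five-dose stage: each cell line exposed for 48 h to five concentrations spanning five log steps; cellular protein measured by sulforhodamine B colorimetry. A time-zero cell control and plates without drug are used to derive GI50, TGI and LC50 from log-concentration dose-response curves.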

[2] = system: OVCAR-5; test: (§2) Cytotoxicity against human OVCAR5 cells assessed as growth inhibition after 48 hrs by SRB assay; in short: as §1
[3] = as §2; settings: OVCAR-5, 48 h; in short: as §1
[4] = system: MDA-MB-435; test: Cytotoxicity against human MDA-MB-435 cells assessed as growth inhibition after 48 hrs by SRB assay; in short: as §1
[5] = system: TK-10; test: Cytotoxicity against human TK10 cells assessed as growth inhibition after 48 hrs by SRB assay
In short: (§3)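 NCI 60-cell-line screen, two stages. Five-dose testing at […]. Cellular protein measured by sulforhodamine B colorimetry after 48 h drug exposure. A time-zero control and drug-free plates are used to derive GI50, TGI and LC50 from dose-response curves plotted as log10 concentration per cell line.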

[6] = system: OVCAR-4; test: (§4) Cytotoxicity against human OVCAR4 cells assessed as growth inhibition after 48 hrs by SRB assay; in short: as §1
[7] = as §4; settings: OVCAR-4, 48 h; in short: as §1
[8] = system: 786-0; test: Cytotoxicity against human 786-0 cells assessed as growth inhibition after 48 hrs by SRB assay
In short: (§5)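 NCI 60-cell-line five-dose screen at […]. Drug exposure was 48 h, followed by sulforhodamine B protein staining. GI50, TGI and LC50 were calculated against a time-zero control and untreated plates, with dose–response curves plotted from log10 concentration.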

[9] = system: NCI-H522; test: Cytotoxicity against human NCI-H522 cells assessed as growth inhibition after 48 hrs by SRB assay; in short: as §1
[10] = system: IGROV-1; test: Cytotoxicity against human IGROV1 cells assessed as growth inhibition after 48 hrs by SRB assay; in short: as §5
[11] = system: HL-60(TB); test: Cytotoxicity against human HL-60(TB) cells assessed as growth inhibition after 48 hrs by SRB assay
In short: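 NCI 60-cell panel five-concentration stage (0.01, 0.1, 1, 10, 100) in HL-60(TB). Cellular protein was measured by sulforhodamine B colorimetry after 48 h of exposure. A time-zero cell control and untreated plates allowed calculation of GI50, TGI and LC50. These were read from log10 concentration dose-response curves.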

[12] = system: SK-MEL-2; test: Cytotoxicity against human SK-MEL-2 cells assessed as growth inhibition after 48 hrs by SRB assay; in short: as §1
[13] = system: SR; test: Cytotoxicity against human SR cells assessed as growth inhibition after 48 hrs by SRB assay; in short: as §3
[14] = system: A498; test: Cytotoxicity against human A498 cells assessed as growth inhibition after 48 hrs by SRB assay; in short: as §5
[15] = system: Malme-3M; test: Cytotoxicity against human MALME-3M cells assessed as growth inhibition after 48 hrs by SRB assay; in short: as §5
[16] = system: ACHN; test: Cytotoxicity against human ACHN cells assessed as growth inhibition after 48 hrs by SRB assay; in short: as §5
[17] = system: SF-295; test: Cytotoxicity against human SF295 cells assessed as growth inhibition after 48 hrs by SRB assay; in short: as §1
[18] = Cytotoxicity against human Hs578T cells assessed as cell growth at 10 uM after 48 hrs by SRB assay; settings: Hs-578T, read-out: Activity
[19] = system: BT-549; test: Cytotoxicity against human BT549 cells assessed as growth inhibition after 48 hrs by SRB assay; in short: as §5
[20] = system: UO-31; test: (§6) Cytotoxicity against human UO31 cells assessed as growth inhibition after 48 hrs by SRB assay; in short: as §3
[21] = as §6; settings: UO-31, 48 h; in short: as §3
[22] = system: K562; test: Cytotoxicity against human K562 cells assessed as growth inhibition after 48 hrs by SRB assay; in short: as §5
[23] = system: HCC 2998; test: Cytotoxicity against human HCC2998 cells assessed as growth inhibition after 48 hrs by SRB assay; in short: as §5
[24] = system: MDA-MB-468; test: Cytotoxicity against human MDA-MB-468 cells assessed as growth inhibition after 48 hrs by SRB assay; in short: as §1
[25] = system: HT-29; test: Cytotoxicity against human HT-29 cells assessed as cell growth at 10 uM after 48 hrs by SRB assay; settings: HT-29, 48 h, read-out: Activity
[26] = system: SNB-19; test: Cytotoxicity against human SNB19 cells assessed as growth inhibition after 48 hrs by SRB assay; in short: as §3
[27] = system: NCI-H226; test: Cytotoxicity against human NCI-H226 cells assessed as growth inhibition after 48 hrs by SRB assay; in short: as §1
[28] = system: UACC-62; test: Cytotoxicity against human UACC62 cells assessed as growth inhibition after 48 hrs by SRB assay; in short: as §3
[29] = system: HCT-116; test: Cytotoxicity against human HCT116 cells assessed as growth inhibition after 48 hrs by SRB assay; in short: as §5
[30] = read-out: LC50 (the source's name)

CN(C)CCCSc1nc2ccc3c(c2[nH]1)C(=O)c1ccccc1C3=O
growth inhibition (GI) [1]: Dose-dependent effect | GI50 ([1]; MDA-MB-231, 48 h): 4.96 µM | TGI ([1]; MDA-MB-231, 48 h): 19.3 µM | growth inhibition (GI) [2]: Dose-dependent effect | GI50 [3]: 12.7 µM | TGI [3]: 25.9 µM | growth inhibition (GI) [4]: Dose-dependent effect | GI50 ([4]; MDA-MB-435, 48 h): 10.4 µM | TGI ([4]; MDA-MB-435, 48 h): 22.2 µM | growth inhibition (GI) [5]: Dose-dependent effect | GI50 ([5]; TK-10, 48 h): 1.37 µM | TGI ([5]; TK-10, 48 h): 13.5 µM | growth inhibition (GI) [6]: Dose-dependent effect | GI50 [7]: 0.031 µM | TGI [7]: 5.04 µM | growth inhibition (GI) [8]: Dose-dependent effect | GI50 ([8]; 786-0, 48 h): 9.73 µM | TGI ([8]; 786-0, 48 h): 23.8 µM | growth inhibition (GI) [9]: Dose-dependent effect | GI50 ([9]; NCI-H522, 48 h): 12.2 µM | TGI ([9]; NCI-H522, 48 h): 24.9 µM | CC50 ([9]; NCI-H522, 48 h, read-out: LC50 (the source's name)): 50.5 µM | growth inhibition (GI) [10]: Dose-dependent effect | GI50 ([10]; IGROV-1, 48 h): 0.329 µM | TGI ([10]; IGROV-1, 48 h): 12.8 µM | growth inhibition (GI) [11]: Dose-dependent effect | GI50 ([11]; HL-60, 48 h): 2.41 µM | TGI ([11]; HL-60, 48 h): 8.52 µM | growth inhibition (GI) [12]: Dose-dependent effect | GI50 ([12]; SK-MEL-2, 48 h): 13.3 µM | TGI ([12]; SK-MEL-2, 48 h): 26.3 µM | GI50 [13]: 0.43 µM | TGI [13]: 3.47 µM | growth inhibition (GI) [13]: Dose-dependent effect | growth inhibition (GI) [14]: Dose-dependent effect | GI50 ([14]; A498, 48 h): 12.1 µM | TGI ([14]; A498, 48 h): 24.8 µM | CC50 ([14]; A498, 48 h, read-out: LC50 (the source's name)): 51 µM | GI50 [15]: 13.9 µM | TGI [15]: 27 µM | growth inhibition (GI) [15]: Dose-dependent effect | CC50 [15, 30]: 52.4 µM | GI50 [16]: 1.74 µM | TGI [16]: 15 µM | growth inhibition (GI) [16]: Dose-dependent effect | CC50 [16, 30]: 38.7 µM | growth inhibition (GI) [17]: Dose-dependent effect | GI50 ([17]; SF-295, 48 h): 14.8 µM | TGI ([17]; SF-295, 48 h): 28.4 µM | growth at 10 µM [18]: 69.3% | growth inhibition (GI) [19]: Dose-dependent effect | GI50 ([19]; BT-549, 48 h): 9.13 µM | TGI ([19]; BT-549, 48 h): 21.8 µM | growth inhibition (GI) [20]: Dose-dependent effect | GI50 [21]: 0.564 µM | TGI [21]: 11.7 µM | growth inhibition (GI) [22]: Dose-dependent effect | GI50 ([22]; K562, 48 h): 2.04 µM | TGI ([22]; K562, 48 h): 4.73 µM | CC50 ([22]; K562, 48 h, read-out: LC50 (the source's name)): 13.6 µM | growth inhibition (GI) [23]: Dose-dependent effect | GI50 ([23]; HCC 2998, 48 h): 4.14 µM | TGI ([23]; HCC 2998, 48 h): 17.7 µM | CC50 ([23]; HCC 2998, 48 h, read-out: LC50 (the source's name)): 43.4 µM | growth inhibition (GI) [24]: Dose-dependent effect | GI50 ([24]; MDA-MB-468, 48 h): < 0.01 µM | TGI ([24]; MDA-MB-468, 48 h): 0.439 µM | growth at 10 µM [25]: 17.8% | growth inhibition (GI) [26]: Dose-dependent effect | GI50 ([26]; SNB-19, 48 h): 7.2 µM | TGI ([26]; SNB-19, 48 h): 20.7 µM | growth inhibition (GI) [27]: Dose-dependent effect | TGI ([27]; NCI-H226, 48 h): 22.1 µM | growth inhibition (GI) [28]: Dose-dependent effect | GI50 ([28]; UACC-62, 48 h): 10.8 µM | TGI ([28]; UACC-62, 48 h): 23 µM | growth inhibition (GI) [29]: Dose-dependent effect | GI50 ([29]; HCT-116, 48 h): 1.85 µM | TGI ([29]; HCT-116, 48 h): 8.75 µM
